Measured values from different studies.
Protocols differ between the studies behind these lines.
KCNH2: Voltage-gated inwardly rectifying potassium channel KCNH2 (KCNH2, Homo sapiens, UniProt Q12809)
UGT2B7: UDP-glucuronosyltransferase 2B7 (UGT2B7, Homo sapiens, UniProt P16662)

With CN1CCN(Cc2ccc(NC(=O)c3cncc(C#Cc4cnc(N)c5ncccc45)c3)cc2C(F)(F)F)CC1 the IC50 was greater than 30000 nM (KCNH2; ion current, inhibitor).
C=C1CC[C@@H]2[C@](C)(CO)[C@H](O)CC[C@@]2(C)[C@@H]1/C=C/C1=CCOC1=O gave an inhibition of 80% (UGT2B7; enzyme activity, inhibitor; 100 µM).
For Clc1ccc2c(C3CCN(CCc4c[nH]c5ccccc45)CC3)c[nH]c2c1, the inhibition was 99% (KCNH2; ligand displacement, radioligand; 10 µM).
O=c1ccc2ccccc2o1 has an inhibition of -13.1% (KCNH2; ligand displacement, radioligand; 10 µM, cell membranes).
CCc1cccc(C(=O)Nc2cc(C)nn2-c2nc(CC)cc(=O)[nH]2)c1 gave an inhibition of 0% (KCNH2; ligand displacement, radioligand; 10 µM).
COc1ccc(CCC2CCCC(CCc3ccc(OC)cc3)N2C[C@@H](O)CO)cc1 (stereo in doubt) gave an IC50 of roughly 70 nM (KCNH2; ion current, inhibitor, patch clamp).
With C=C1CCC2C(C)(CO)C(=O)CCC2(C)C1C=CC1=CCOC1=O (stereo not drawn) the inhibition was 90% (UGT2B7; enzyme activity, inhibitor; 100 µM).
For O=C(O)C(F)(F)C(F)(F)C(F)(F)C(F)(F)C(F)(F)C(F)(F)C(F)(F)F, the Km was 149 µM (Solute carrier organic anion transporter family member 2B1 (SLCO2B1, Homo sapiens, UniProt O94956); transporter uptake, substrate; CHO; 1 min, pH 7.4).
CC(C)N1CCC[C@H]1CNC(=O)c1cn(C2CCCC2)c(=O)c2c1c1ccccc1n2C gave an inhibition of 39% (KCNH2; ligand displacement, radioligand; 10 µM).
